Converted amounts (≈) assume the structure as drawn. The source made the active and inactive calls. No cut-off for these calls is given here.
Key:
[1] = target: T1, E. coli GroEL/ES (Escherichia coli, UniProt P0A6F5); assay: Inhibition of Escherichia coli GroEL/GroES using Escherichia coli GroEL expressed in Escherichia coli DH5alpha cells and Escherichia coli GroES expressed in Escherichia coli BL21(DE3) cells assessed as inhibition of denatured rhodanese refolding by measuring reduction in thiocyanate production incubated for 60 mins by micro plate reader analysis
T1 sequence (P0A6F5 whole entry, looked up): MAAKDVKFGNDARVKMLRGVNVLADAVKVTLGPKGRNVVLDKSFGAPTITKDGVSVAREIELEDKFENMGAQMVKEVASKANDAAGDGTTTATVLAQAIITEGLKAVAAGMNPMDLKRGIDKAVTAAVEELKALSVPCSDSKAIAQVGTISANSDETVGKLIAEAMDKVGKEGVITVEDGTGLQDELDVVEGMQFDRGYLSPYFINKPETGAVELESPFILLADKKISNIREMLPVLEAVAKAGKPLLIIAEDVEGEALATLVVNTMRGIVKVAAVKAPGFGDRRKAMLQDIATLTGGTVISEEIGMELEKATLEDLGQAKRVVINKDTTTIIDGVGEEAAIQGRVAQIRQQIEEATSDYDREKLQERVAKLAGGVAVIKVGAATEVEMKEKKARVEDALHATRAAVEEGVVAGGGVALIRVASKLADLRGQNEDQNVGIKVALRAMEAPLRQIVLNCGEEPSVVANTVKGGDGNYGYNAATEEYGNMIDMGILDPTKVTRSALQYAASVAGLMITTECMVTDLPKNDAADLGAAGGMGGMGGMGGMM
How it was run: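 Urea-denatured rhodanese bound to GroEL/GroES in folding buffer containing thiosulfate. After 60 min at 37°C, thiocyanate reaction (KCN, thiosulfate, phosphate) run, then formaldehyde quench and ferric nitrate added. Fe(SCN)3 read at 460 nm after 15 min RT, with protein-free baseline plates.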

[2] = target: T1, E. coli GroEL/ES; assay: Inhibition of Escherichia coli GroEL/GroES using Escherichia coli GroEL expressed in Escherichia coli DH5alpha cells and Escherichia coli GroES expressed in Escherichia coli BL21(DE3) cells assessed as reduction in native refolded rhodanese-mediated thiocyanate production by micro plate reader analysis
[3] = target: T1, E. coli GroEL/ES; assay: Inhibition of Escherichia coli GroEL/GroES using Escherichia coli GroEL expressed in Escherichia coli DH5alpha cells and Escherichia coli GroES expressed in Escherichia coli BL21(DE3) cells assessed as reduction in pig heart native refolded MDH-mediated NADH production by micro plate reader analysis
How it was run: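 Native MDH counter-screen. GroEL/ES-dMDH refolding run 60 min at 37°C, then EDTA-quenched without compound. IC50 averaged from at least triplicate.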

[4] = target: T1, E. coli GroEL/ES; assay: Inhibition of Escherichia coli GroEL/GroES using Escherichia coli GroEL expressed in Escherichia coli DH5alpha cells and Escherichia coli GroES expressed in Escherichia coli BL21(DE3) cells assessed as inhibition of denatured pig heart MDH refolding by measuring reduction in NADH production incubated for 60 mins by micro plate reader analysis
How it was run: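 Denatured MDH (guanidine-HCl/DTT, 30 min RT) bound to GroEL with GroES in Tris pH 7.4, KCl, MgCl2, DTT buffer. 60 min at 37°C, EDTA quench to 100 mM. Refolded MDH activity read with mesoxalate/NADH at 340 nm. Log-averaged IC50 from replicates.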

[5] = target: T1, E. coli GroEL/ES; assay: Inhibition of Escherichia coli GroEL/GroES using Escherichia coli GroEL expressed in Escherichia coli DH5alpha cells and Escherichia coli GroES expressed in Escherichia coli BL21(DE3) cells assessed as reduction in denatured pig heart MDH ATPase activity by malachite green dye based assay
[6] = tested on: Escherichia coli; assay: Antibacterial activity against Escherichia coli DH5alpha assessed as reduction in bacterial growth incubated for 6 to 8 hrs; assay type: functional, organism-based; conditions: DH5[alpha]
[7] = tested on: Escherichia coli; assay: Antibacterial activity against acrB-deficient Escherichia coli MC4100 assessed as reduction in bacterial growth incubated for 6 to 8 hrs; assay type: functional, organism-based
[8] = tested on: Escherichia coli; assay: Antibacterial activity against Escherichia coli SM101 assessed as reduction in bacterial growth incubated for 12 hrs by UV-Vis spectrophotometric analysis; assay type: functional, organism-based; conditions: SM101, 12 h
[9] = tested on: Bacillus subtilis; assay: Antibacterial activity against Bacillus subtilis 168 assessed as reduction in bacterial growth incubated for 6 to 8 hrs; assay type: functional, organism-based; conditions: subsp. subtilis str. 168
[10] = tested on: Enterococcus faecium; assay: Antibacterial activity against multidrug resistant Enterococcus faecium NCTC 7171 (ATCC 19434) assessed as reduction in bacterial growth incubated for 6 to 8 hrs; assay type: functional, organism-based
How it was run: (§1)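 Broth proliferation assay. S. aureus and MRSA grown in ATCC Medium 18, other pathogens in Brain Heart Infusion. Stagnant incubation at 37°C under breathable seal. OD600 read at mid-log (6-8 h) and corrected with bacteria-free baseline plates. EC50 by variable-slope nonlinear fit, at least triplicate.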

[11] = tested on: Staphylococcus aureus; assay: Antibacterial activity against methicillin resistant Staphylococcus aureus subsp. aureus HPV107 (ATCC BAA-44) assessed as reduction in bacterial growth incubated for 6 to 8 hrs; assay type: functional, organism-based; how it was run: as §1
[12] = target: T2, HSP60/HSP10 (Homo sapiens, UniProt P10809); assay: Inhibition of human HSP60/HSP10 expressed in Escherichia coli Rosetta2(DE3) cells assessed as inhibition of denatured pig heart MDH refolding by measuring reduction in NADH production incubated for 60 mins by micro plate reader analysis
T2 sequence (P10809 whole entry): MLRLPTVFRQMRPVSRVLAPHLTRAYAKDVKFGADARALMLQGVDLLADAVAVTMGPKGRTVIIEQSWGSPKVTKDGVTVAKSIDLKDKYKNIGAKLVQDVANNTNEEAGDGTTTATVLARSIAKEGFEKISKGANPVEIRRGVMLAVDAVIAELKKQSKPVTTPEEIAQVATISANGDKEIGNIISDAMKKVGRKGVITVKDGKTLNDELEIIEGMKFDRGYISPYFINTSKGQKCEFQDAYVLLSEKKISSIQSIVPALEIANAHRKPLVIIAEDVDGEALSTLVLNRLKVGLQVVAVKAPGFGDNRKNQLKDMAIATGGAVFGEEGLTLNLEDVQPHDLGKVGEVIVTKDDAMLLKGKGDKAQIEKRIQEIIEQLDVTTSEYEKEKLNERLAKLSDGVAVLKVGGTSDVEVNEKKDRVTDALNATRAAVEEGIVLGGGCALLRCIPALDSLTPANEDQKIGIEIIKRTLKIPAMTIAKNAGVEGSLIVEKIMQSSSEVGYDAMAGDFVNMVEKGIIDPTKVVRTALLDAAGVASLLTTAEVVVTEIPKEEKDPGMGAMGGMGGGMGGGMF
T2 sequence (P61604 whole entry, further chain): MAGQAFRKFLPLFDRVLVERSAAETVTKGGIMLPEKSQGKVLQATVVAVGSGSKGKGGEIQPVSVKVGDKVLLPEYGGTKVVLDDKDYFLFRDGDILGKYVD
How it was run: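 Pig heart MDH was denatured in guanidine-HCl (dMDH) and complexed with HSP60, then HSP10, in Tris pH 7.4/KCl/MgCl2/DTT buffer. EDTA quench (100 mM final); refolded MDH activity was followed with mesoxalate/NADH at 340 nm.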

[13] = target: T2, HSP60/HSP10; assay: Inhibition of human HSP60/HSP10 expressed in Escherichia coli Rosetta2(DE3) cells assessed as reduction in denatured pig heart MDH ATPase activity by malachite green dye based assay
[14] = Cytotoxicity against human THLE3 cells assessed as reduction in cell viability after 48 hrs by alamar blue assay; assay type: cell-based; conditions: THLE3, 48 h
[15] = tested on: HEK293; assay: Cytotoxicity against HEK293 cells assessed as reduction in cell viability after 48 hrs by alamar blue assay; assay type: cell-based; conditions: Homo sapiens, HEK293, 48 h
[16] = tested on: Staphylococcus aureus; assay: Antibacterial activity against Staphylococcus aureus subsp. aureus Seattle 1945 (ATCC 25923) assessed as inhibition of visual growth after 24 hrs; assay type: functional
How it was run: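 MIC assay in Tryptic Soy broth (ATCC Medium 18). An overnight culture was diluted 5-fold, grown 1 h at 37°C, then diluted to OD600 0.01 (~10⁷ CFU/ml). Compounds were added in DMSO at fixed final concentrations (e.g. vancomycin 1.2-2.2 µM).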

[17] = tested on: Staphylococcus aureus; assay: Bactericidal activity against Staphylococcus aureus subsp. aureus Seattle 1945 (ATCC 25923) at 4 times MIC up to 24 hrs by agar dilution method; assay type: functional, organism-based
How it was run: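 Time-kill in ATCC Medium 18. […] Viable counts were taken at 0, 1, 2, 4, 6 and 24 h by dilution and plating on Medium 18 agar. Values are averages of triplicates.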

[18] = Therapeutic index, ratio of EC50 for human THLE3 cells to EC50 for Staphylococcus aureus subsp. aureus Seattle 1945 (ATCC 25923); assay type: cell-based; conditions: read-out: Ratio EC50
[19] = Therapeutic index, ratio of EC50 for HEK293 cells to EC50 for Staphylococcus aureus subsp. aureus Seattle 1945 (ATCC 25923); assay type: cell-based; conditions: human, read-out: Ratio EC50
[20] = tested on: Klebsiella pneumoniae subsp. pneumoniae; assay: Antibacterial activity against multidrug resistant Klebsiella pneumoniae subsp. pneumoniae NCTC 9633 (ATCC 13883) assessed as reduction in bacterial growth incubated for 6 to 8 hrs; assay type: functional, organism-based; how it was run: as §1
[21] = tested on: Acinetobacter baumannii; assay: Antibacterial activity against multidrug resistant Acinetobacter baumannii 2208 (ATCC 19606) assessed as reduction in bacterial growth incubated for 6 to 8 hrs; assay type: functional; how it was run: as §1
[22] = tested on: Pseudomonas aeruginosa; assay: Antibacterial activity against multidrug resistant Pseudomonas aeruginosa NCTC 10332 (ATCC 10145) assessed as reduction in bacterial growth incubated for 6 to 8 hrs; assay type: functional, organism-based; how it was run: as §1
[23] = tested on: Enterobacter cloacae; assay: Antibacterial activity against multidrug resistant Enterobacter cloacae subsp. cloacae CDC 442-68 (ATCC 13047) assessed as reduction in bacterial growth incubated for 6 to 8 hrs; assay type: functional, organism-based; how it was run: as §1
[24] = tested on: Staphylococcus aureus; assay: Antibacterial activity against methicillin susceptible Staphylococcus aureus subsp. aureus Seattle 1945 (ATCC 25923) assessed as reduction in bacterial growth incubated for 6 to 8 hrs

Row | Compound | IC50 [1] [µM] | IC50 [2] [µM] | IC50 [3] [µM] | IC50 [4] [µM] | IC50 [5] [µM] | EC50 [6] [µM] | EC50 [7] [µM] | EC50 [8] [µM] | EC50 [9] [µM] | EC50 [10] [µM] | EC50 [11] [µM] | IC50 [12] [µM] | IC50 [13] [µM] | EC50 [14] [µM] | EC50 [15] [µM] | EC50 [20] [µM] | EC50 [21] [µM] | EC50 [22] [µM] | EC50 [23] [µM] | EC50 [24] [µM] | other results
1 | O=C(Nc1ccc(Sc2nc3ccccc3s2)c(Cl)c1)c1cc(Br)cc(Br)c1O | 1.4 | > 100 | 7.1 | 1.4 | > 250 | > 100 | 2.3 | 0.33 | 0.1 | 0.15 | 0.13 | 5.5 | 3.6 | 12 | 78 | > 100 | 30 | > 100 | > 100 | 0.2 | MIC [16]: 0.6 µM (≈ 0.342 µg/mL); Activity [17]: Active; selectivity ratio [18]: 60; selectivity ratio [19]: 390
2 | Cn1c(=O)c(C(=O)Nc2ccncc2)c(O)c2ccccc21 | 6.8 | > 100 | > 62.5 | 5.7 | – | > 100 | 21 | 3.3 | 0.47 | > 100 | 1.3 | > 100 | > 250 | > 100 | > 100 | > 100 | > 100 | > 100 | > 100 | 1.8 | MIC [16]: 8 µM (≈ 2.36 µg/mL); Activity [17]: Active; selectivity ratio [18]: > 55; selectivity ratio [19]: > 55
3 | O=C(/C=C/c1ccc([N+](=O)[O-])cc1)c1ccc(O)c(O)c1 | 0.83 | 12 | > 62.5 | 1.2 | 216 | > 100 | > 100 | 48 | > 100 | > 100 | 40 | 5.2 | > 250 | 9.9 | 12 | > 100 | > 100 | > 100 | > 100 | 23 | –
4 | Cc1ccc(S(=O)(=O)Nc2ccc(-c3nc4ccc(NS(=O)(=O)c5ccc(C)cc5)cc4[nH]3)cc2)cc1 | 30 | > 100 | > 62.5 | 7.5 | 119 | > 100 | > 100 | > 100 | > 100 | > 100 | > 100 | 89 | 106 | 29 | 34 | > 100 | > 100 | > 100 | > 100 | > 100 | –
5 | CN[C@@H](CC(C)C)C(=O)N[C@H]1C(=O)N[C@@H](CC(N)=O)C(=O)N[C@H]2C(=O)N[C@H]3C(=O)N[C@H](C(=O)N[C@@H](C(=O)O)c4cc(O)cc(O)c4-c4cc3ccc4O)[C@H](O)c3ccc(c(Cl)c3)Oc3cc2cc(c3O[C@H]2O[C@@H](CO)[C@H](O)[C@@H](O)[C@@H]2O[C@@H]2C[C@@](C)(N)[C@@H](O)[C@@H](C)O2)Oc2ccc(cc2Cl)[C@H]1O | – | – | – | – | – | – | – | – | – | 0.3 | 0.17 | – | – | – | – | > 100 | 17 | 74 | > 100 | 0.2 | MIC [16]: 1.6 µM (≈ 2.32 µg/mL); Activity [17]: Active

Source: ChEMBL document CHEMBL3808280, “GroEL/ES inhibitors as potential antibiotics” (Bioorg Med Chem Lett, 2016)
